From publication PMC3472128 (Structure (London, England : 1993), 2012)

Test system: HA-YAP
Experiment: Immunoprecipitation of Smad7 with HA-YAP in HEK293T cells
Type: cell-based, human
Settings: full-length Smad7 wild type or variants with HA-YAP
Outline: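 HEK293T cells were transfected with epitope-tagged constructs (HA-YAP with full-length Smad7 wild type or variants) and treated where indicated with TGF-β1 at 100 pM. Lysates were immunoprecipitated with anti-Flag antibody, then immunoblotted with antibodies against the tags.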

B1: S206A: Smad7 mutant S206A, flag epitope-tagged plasmid expressed in HEK293T (protein, UniProt O15105 1-426, looked up, variant S206A)
chain: MFRTKRSALVRRLWRSRAPGGEDEEEGAGGGGGGGELRGEGATDSRAHGAGGGGPGRAGCCLGKAVRGAKGHHHPHPPAAGAGAAGGAEADLKALTHSVLKKLKERQLELLLQAVESRGGTRTACLLLPGRLDCRLGPGAPAGAQPAQPPSSYSLPLLLCKVFRWPDLRHSSEVKRLCCCESYGKINPELVCCNPHHLSRLCELEAPPPPYSRYPMDFLKPTADCPDAVPSSAETGGTNYLAPGGLSDSQLLLEPGDRSHWCVVAYWEEKTRVGRLYCVQEPSLDIFYDLPQGNGFCLGQLNSDNKSQLVQKVRSKIGCGIQLTREVDGVWVYNRSSYPIFIKSATLDNPDSRTLLVHKVFPGFSIKAFDYEKAYSLQRPNDHEFMQQPWTGFTVQISFVKGWGQCYTRQFISSCPCWLEVIFNSR
modifications: full-length FLAG tag
  binding to HA-YAP in immunoprecipitation: binding is observed
